Test results reported in ChEMBL document CHEMBL1144110, “Triterpene saponins and lignans from the roots of Pulsatilla chinensis and their cytotoxic activity against HL-60 cells” (J Nat Prod, 1999).
≈ marks a conversion by molar mass, not a printed value.

tested on: HL-60; assay: Cytotoxicity against human HL-60 cells after 72 hrs by MTT assay; assay type: functional, cell-based; settings: HL-60, 72 h
Method in brief: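 HL-60 human promyelocytic leukemia cells grown in RPMI 1640 with 10% FBS, L-glutamine and penicillin/streptomycin. Seeded at 3 × 10^4 cells/mL and preincubated 24 h at 37 °C in 5% CO2. Samples added in EtOH–H2O (1:1) at final 0.0001–50 µg/mL, with vehicle controls, for 72 h. MTT then 4 h, formazan dissolved in DMSO, read at 550 nm. IC50 taken from dose-response curves of samples giving >50% inhibition at 10 µg/mL.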

Row | Structure (SMILES) | IC50
1 | C[C@@H]1O[C@@H](O[C@H]2[C@H](O[C@H]3CC[C@]4(C)[C@H]5CC=C6[C@@H]7CC(C)(C)CC[C@]7(C(=O)O)CC[C@@]6(C)[C@]5(C)CC[C@H]4C3(C)C)OC[C@H](O)[C@@H]2O)[C@H](O)[C@H](O[C@@H]2O[C@H](CO)[C@@H](O[C@@H]3O[C@H](CO)[C@@H](O)[C@H](O)[C@H]3O)[C@H](O)[C@H]2O)[C@H]1O | 2.6 µg/mL (≈ 2.45 µM)
2 | CC1(C)CC[C@]2(C(=O)O)CC[C@]3(C)C(=CC[C@@H]4[C@@]5(C)CC[C@H](O[C@@H]6OC[C@H](O[C@@H]7O[C@H](CO)[C@@H](O)[C@H](O)[C@H]7O)[C@H](O)[C@H]6O)[C@@](C)(CO)[C@@H]5CC[C@]43C)[C@@H]2C1 | > 10 µg/mL
3 | C[C@@H]1O[C@@H](O[C@H]2[C@H](O[C@H]3CC[C@]4(C)[C@H]5CC=C6[C@@H]7CC(C)(C)CC[C@]7(C(=O)O)CC[C@@]6(C)[C@]5(C)CC[C@H]4C3(C)C)OC[C@H](O)[C@@H]2O)[C@H](O)[C@H](O[C@@H]2O[C@H](CO)[C@@H](O)[C@H](O)[C@H]2O)[C@H]1O | 3.6 µg/mL (≈ 4.01 µM)
4 | C[C@@H]1O[C@@H](O[C@H]2[C@H](O[C@H]3CC[C@@]4(C)[C@@H](CC[C@]5(C)[C@@H]4CC=C4[C@@H]6CC(C)(C)CC[C@]6(C(=O)O)CC[C@]45C)[C@]3(C)CO)OC[C@H](O)[C@@H]2O)[C@H](O)[C@H](O[C@@H]2O[C@H](CO)[C@@H](O)[C@H](O)[C@H]2O)[C@H]1O | 7.8 µg/mL (≈ 8.54 µM)
5 | C[C@@H]1O[C@@H](O[C@H]2[C@H](O[C@H]3CC[C@]4(C)[C@H]5CC=C6[C@@H]7CC(C)(C)CC[C@]7(C(=O)O)CC[C@@]6(C)[C@]5(C)CC[C@H]4C3(C)C)OC[C@H](O)[C@@H]2O)[C@H](O)[C@H](O)[C@H]1O | 4.4 µg/mL (≈ 5.99 µM)
6 | COC(=O)[C@]12CCC(C)(C)C[C@H]1C1=CC[C@@H]3[C@@]4(C)CC[C@H](O[C@@H]5OC[C@H](O)[C@H](O)[C@H]5O[C@@H]5O[C@@H](C)[C@H](O)[C@@H](O[C@@H]6O[C@H](CO)[C@@H](O[C@@H]7O[C@H](CO)[C@@H](O)[C@H](O)[C@H]7O)[C@H](O)[C@H]6O)[C@H]5O)C(C)(C)[C@@H]4CC[C@@]3(C)[C@]1(C)CC2 | 7.8 µg/mL (≈ 7.27 µM)
7 | COC(=O)[C@]12CCC(C)(C)C[C@H]1C1=CC[C@@H]3[C@@]4(C)CC[C@H](O[C@@H]5OC[C@H](O)[C@H](O)[C@H]5O[C@@H]5O[C@@H](C)[C@H](O)[C@@H](O[C@@H]6O[C@H](CO)[C@@H](O)[C@H](O)[C@H]6O)[C@H]5O)[C@@](C)(CO)[C@@H]4CC[C@@]3(C)[C@]1(C)CC2 | 8 µg/mL (≈ 8.63 µM)
8 | C[C@@H]1O[C@@H](O[C@H]2[C@H](O[C@H]3CC[C@]4(C)[C@H]5CC=C6[C@@H]7CC(C)(C)CC[C@]7(C(=O)O)CC[C@@]6(C)[C@]5(C)CC[C@H]4C3(C)C)OC[C@H](O[C@@H]3O[C@H](CO)[C@@H](O)[C@H](O)[C@H]3O)[C@@H]2O)[C@H](O)[C@H](O[C@@H]2O[C@H](CO)[C@@H](O[C@@H]3O[C@H](CO)[C@@H](O)[C@H](O)[C@H]3O)[C@H](O)[C@H]2O)[C@H]1O | 2.7 µg/mL (≈ 2.21 µM)
9 | COc1cc([C@@H]2OC[C@@H]3[C@H]2CO[C@H]3c2ccc(O)c(OC)c2)ccc1O [(+)-PINORESINOL] | > 10 µg/mL
10 | C[C@@H]1O[C@@H](O[C@H]2[C@H](O[C@H]3CC[C@@]4(C)[C@@H](CC[C@]5(C)[C@@H]4CC=C4[C@@H]6CC(C)(C)CC[C@]6(C(=O)O)CC[C@]45C)[C@]3(C)CO)OC[C@H](O)[C@@H]2O)[C@H](O)[C@H](O)[C@H]1O [ALPHA-HEDERIN] | 7.1 µg/mL (≈ 9.45 µM)
11 | COc1cc([C@@H]2c3cc4c(c(O)c3C[C@H]3COC(=O)[C@@H]32)OCO4)cc(OC)c1OC [BETA-PELTATIN A] | 0.0052 µg/mL (≈ 0.0125 µM)
12 | COc1cc([C@@H]2c3cc4c(cc3[C@@H](O[C@@H]3O[C@@H]5CO[C@@H](C)O[C@H]5[C@H](O)[C@H]3O)[C@H]3COC(=O)[C@H]23)OCO4)cc(OC)c1O [ETOPOSIDE] | 0.3 µg/mL (≈ 0.51 µM)
13 | C[C@@H]1O[C@@H](O[C@H]2[C@H](O[C@H]3CC[C@]4(C)[C@H]5CC=C6[C@@H]7CC(C)(C)CC[C@]7(C(=O)O)CC[C@@]6(C)[C@]5(C)CC[C@H]4C3(C)C)OC[C@H](O[C@@H]3O[C@H](CO)[C@@H](O)[C@H](O)[C@H]3O)[C@@H]2O)[C@H](O)[C@H](O)[C@H]1O [HEDERACOLCHISIDE A1] | 2.3 µg/mL (≈ 2.56 µM)
14 | C[C@@H]1O[C@@H](O[C@H]2[C@H](O[C@H]3CC[C@@]4(C)[C@@H](CC[C@]5(C)[C@@H]4CC=C4[C@@H]6CC(C)(C)CC[C@]6(C(=O)O)CC[C@]45C)[C@]3(C)CO)OC[C@H](O[C@@H]3O[C@H](CO)[C@@H](O)[C@H](O)[C@H]3O)[C@@H]2O)[C@H](O)[C@H](O)[C@H]1O [HEDERACOLCHISIDE A] | 3.8 µg/mL (≈ 4.16 µM)
15 | CC1(C)CC[C@]2(C(=O)O)CC[C@]3(C)C(=CC[C@@H]4[C@@]5(C)CC[C@H](O)C(C)(C)[C@@H]5CC[C@]43C)[C@@H]2C1 [OLEANOLIC_ACID] | > 50 µg/mL
